Bioassay records: PubChem BioAssay, several laboratories
SKKanGAS inh – S. pyogenes SKKanGAS growth inhibitors in kanamycin, primary screen, streptokinase expression inhibitor project, SKKanGAS strain, BacTiter-Glo luminescence. inhibition, % at 7.5 µM. hit rate 1.3% among 300,000. 6 h;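 active = mean replicate score, as percent of positive control median, at least 50; inconclusive = mean below 50 but one replicate at or above 50; inactive = mean and every replicate below 50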;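 also: strain carries kanamycin resistance gene driven by streptokinase promoter and grows in 40 µg/ml kanamycin; loss of luminescence reflects streptokinase promoter inhibition or plain growth inhibition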
aSyn UTR inh – MLPCN primary screen, SNCA 5' untranslated region; inhibition, % (tested at 7.5 µM); hit rate 0.82% among 300,000; AID 1813, 2009; alpha-synuclein 5'UTR reporter, inhibitor activity; in the data active = inhibition above about 60%; inconclusive = no clear call, values can overlap the other calls;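 also: H4 neuroglioblastoma cells stably carrying SNCA 5'UTR luciferase fusion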
T cruzi inh – inhibitors of intracellular T. cruzi growth, primary screen, luminescence, NIH3T3 host cells; T. cruzi beta-gal in NIH3T3, 90 h; inhibition, % (test concentration not listed); hit rate 1.4% among 300,000; AID 1885, 2009;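 active = mean inhibition across valid replicates above about 55%, limit read from the data; inconclusive = mean below that limit but half or more replicates reach it; inactive = mean below it, under half of replicates reach it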;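 also: signal also drops with host cell toxicity which is not excluded here; higher percent means less beta-gal luminescence so fewer parasites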
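System: NIH/3T3 fibroblasts plus reporter T. cruzi. Medium: DMEM plus 2% FBS. Probe or stimulus: 5000 reporter trypomastigotes per well. Compound: single 50 nL compound addition per well in DMSO. Incubation: co-culture of at least 90 h after 3 h attachment. Detection: GalScreen β-gal luminescence, detergent lysis, 60 min. Evaluation: parasite load inhibition, %.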
Mdm2-MdmX inh – inhibitors of human Mdm2-MdmX association, primary screen, cell-based, luminescence, split luciferase, SaOS-2, uHTS. Protein Mdm4 (Homo sapiens) + E3 ubiquitin-protein ligase Mdm2 (Homo sapiens), …. SaOS-2 split-luciferase Mdm2/MdmX complementation. inhibition, % at 8 µM. hit rate 3% among 330,000. AID 485346, 2010;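 active = inhibition of at least 50% at 8 µM in the primary screen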
CSC inhib – cancer stem cell viability inhibitors, primary screen, luminescence; inhibition, % at 7.5 µM; cancer stem cell-like cells viability; hit rate 1.1% among 300,000; AID 2717, 2010; in the data active = inhibition above about 75%; inconclusive = no clear call, values can overlap the other calls; tested in HMLE shEcad cells
Mdm2 MdmX conf – Mdm2-MdmX complex disruptors, retested hits, confirmation, luminescence, single concentration; shares compounds with Mdm2-MdmX inh; Mdm2-MdmX binding, luminescent assay; inhibition, % at 8 µM; hit rate 55% among 10,000; AID 489028, 2010; in the data active = inhibition above about 40%
FLuc counter – full-length luciferase signal inhibition, confirmation, counter-screen for Mdm2/MdmX interaction inhibitor project, cell-based, single concentration, SaOS-2; shares compounds with Mdm2-MdmX inh; SaOS-2 full-length luciferase counterscreen, luminescence; inhibition, % at 8 µM; hit rate 77% among 6,200;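 active = mean inhibition at 8 µM reaching about 37%, which flags the compound as non-specific, limit read from the data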;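 also: p53-null SaOS-2 cells with luciferase driven by a doxycycline-inducible promoter; compound on cells about two nights before reading with doxycycline added after day one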
A number is an active result; – = inactive; ? = inconclusive; · = no result shown. Hits are enriched below; roughly 5.4% of the tested compounds scored in any of these assays.

SMILES	SKKanGAS inh	aSyn UTR inh	T cruzi inh	Mdm2-MdmX inh	CSC inhib	Mdm2 MdmX conf	FLuc counter
COc1ccccc1N1CCN(CCCOc2ccc(F)cc2)CC1	–	–	–	–	–	·	·
O=C(NNC1CC(=O)N(c2ccc(Cl)cc2)C1=O)c1ccco1 (stereo unspecified)	–	–	–	–	·	·	·
Cc1ccc(-c2nnc(N3CCN(c4ccccn4)CC3)c3ccccc23)cc1	–	–	–	57	–	54	48
Cc1ccc(/C(N)=N/OC(=O)c2ccc(F)cc2)cc1	–	–	–	59	–	–	·
CCCCCNC(=O)Cc1ccc(S(=O)(=O)N2CCOCC2)s1	–	–	–	–	–	·	·
Cc1cc(-c2ccc(S(=O)(=O)N(C)c3ccc(C)c(C)c3)s2)on1	–	–	–	56	–	54	47
CCCn1c(SCC(=O)OCC)nc(C(F)(F)F)cc1=O	–	–	–	–	–	·	·
O=[N+]([O-])c1ccc(-c2cnc(SCc3ccccc3Cl)[nH]2)cc1	–	–	–	–	–	·	·
CCCc1nnc(NC(=O)CSc2nc3ccccc3[nH]2)s1	–	–	–	–	–	·	·
O=C(CN1CCC(C(O)(c2ccccc2)c2ccccc2)CC1)Nc1cc(Cl)ccc1Cl	–	–	55	54	–	45	86
O=C(Nc1ccc(NC(=O)c2sc3ccccc3c2Cl)cc1)c1ccco1	–	–	–	77	–	–	46
COc1ccc(C(=O)NC(=S)NNC(=O)c2cnccn2)cc1	–	–	–	64	88	57	41
COc1ccc(-c2cc(C(=O)Nc3cc(C)ccc3O)no2)cc1	–	–	–	56.5	–	–	·
Cc1ccc(-c2[nH]c3cc(C(N)=O)ccc3c(=O)c2O)cc1	–	–	–	–	·	·	·
O=C(Nc1nc2cc(Cl)ccc2s1)C1CCCN(S(=O)(=O)c2cccc3cccnc23)C1 (stereo unspecified)	–	–	–	58	–	–	·
O=C(Nc1ccc(C2=NCCN2)cc1)c1ccc(Cl)c(C(=O)Nc2ccc(C3=NCCN3)cc2)c1	–	–	–	–	–	·	·
COc1cc(Cl)c(NC2=CC(=O)C(=O)c3ccccc32)c(OC)c1	·	·	·	53.0	109.9	58.9	49.6
C=CCc1cc(Cl)ccc1OCCCNC(C)C	–	–	–	–	–	·	·
O=[N+]([O-])c1ccc(O)c(/C=N/Nc2ncnc3c2cnn3-c2ccccc2)c1	88	66	–	91	104	91	–
O=C(NC1CC1)C1CCN(S(=O)(=O)c2ccc(Cl)c([N+](=O)[O-])c2)CC1	·	·	·	97	–	75	58
CCC[C@H](CN[C@@H](CNC)[C@H](C)O)NCCc1ccc(OC)cc1	–	–	–	–	–	·	·
Cc1nc2cc(N3CCCCC3)c(NC(=O)c3ccncc3)cc2c(=O)n1Cc1ccc(Cl)cc1	–	62	–	89	–	–	·
O=C(Nc1ccccc1)C1CCN(C(=O)c2ccccc2)CC1	–	–	–	–	–	·	·
Brc1ccc(N=Nc2ccc3ccccc3n2)cc1	–	94.5	–	78.6	–	71.7	47.7
C/C(=N\NC(=S)Nc1c(C)cccc1C)c1cc2ccccc2o1	–	–	–	–	–	·	·
SMILES	SKKanGAS inh	aSyn UTR inh	T cruzi inh	Mdm2-MdmX inh	CSC inhib	Mdm2 MdmX conf	FLuc counter
COc1ccc(OCC(O)Cn2c(=N)n(Cc3ccccc3)c3ccccc32)cc1 (stereo unspecified)	–	–	–	54	–	43	65
CN(C)CCOc1ccc(-c2c(-c3ccsc3)sc3ccccc23)cc1	·	·	·	93	104	–	·
CC1CCC(NC(=O)c2cc(Cl)nc3ccccc23)CC1 (stereo unspecified)	·	·	·	–	–	·	·
O=C1[C@H](Oc2ccccc2)[C@@H](c2ccccc2)N1c1ccncc1	·	·	·	50.1	·	–	·
CCn1c(/C=C/N(C(C)=O)c2ccccc2)[n+](CCCS(=O)(=O)[O-])c2cc(Cl)c(Cl)cc21	·	–	–	–	–	·	·
C[C@@]12CCC=C[C@H]1[C@H](c1ccc3ccccc3c1Br)N(Cc1ccccc1)C2=O	74.6	–	–	50.5	·	–	·
Cc1ccc(/C(N)=N/OC(=O)c2cccc(F)c2)cc1	–	–	–	–	–	·	·
Cc1ccc(S(=O)(=O)Nc2cccc3cccnc23)c([N+](=O)[O-])c1	?	71	–	100	–	75	54
CCOC(=O)N1CCC(NC(=O)c2cnn3c(C(F)(F)F)cc(-c4cccc(OC)c4)nc23)CC1	–	–	–	61.5	·	–	·
Cn1c(=O)oc2cc(S(=O)(=O)N3CCCC(C(=O)Nc4ccccn4)C3)ccc21 (stereo unspecified)	–	–	–	–	–	·	·
Cc1ccc(N/N=C(\C#N)C(N)=S)cc1C	–	–	–	64	–	53	72
CCOc1cc(/C=C(/NC(C)=O)C(=O)O)cc(Cl)c1OCc1cccc(Br)c1	–	–	–	–	–	·	·
C/C(=N\NC(=O)c1cccc(Br)c1)c1ccccn1	110	108	–	100	139	63	50
Cc1cc(C(=O)Cn2ncc(Cl)c(Cl)c2=O)c(C)n1CC(F)(F)F	–	–	–	98.3	·	67.5	–
Cc1cccc(C(=O)NC(C(=O)Nc2nc(-c3ccccn3)cs2)C(C)C)c1 (stereo unspecified)	91.4	81.4	82.3	74.4	–	57.0	–
CCOC(=O)c1nnc(-c2ccc(C)cc2)nc1Sc1ccccc1Cl	–	–	–	54.0	–	–	·
O=C(Nc1ccc(NC(=O)c2ccco2)nc1)c1ccco1	–	–	–	–	–	·	·
CC(=O)C1=C(O)C(=O)N(c2ccc(Br)cc2)C1c1ccccc1[N+](=O)[O-] (stereo unspecified)	–	–	–	–	–	·	·
COCCN=C1N[C@@H](c2cccc(C(F)(F)F)c2)C(C(=O)OC)=C(C)N1Cc1ccccc1	–	–	–	–	–	·	·
COC(=O)c1c(NC(=O)c2nc3ccccc3s2)sc2c1CC(C)(C)NC2(C)C	–	104.2	–	97.6	–	63.5	53.4
COC(=O)c1cc2ccsc2n1Cc1nc(-c2ccc(OC)cc2)oc1C	–	–	–	60	·	–	·
O=Cc1ccc(OCC(=O)NCC2CCCO2)cc1 (stereo unspecified)	–	–	–	–	–	·	·
COc1ccc(-c2csc3ncnc(Sc4nnnn4C)c23)cc1	·	·	·	68.1	–	45.6	–
COc1cc(/C=C(\C#N)c2nc3ccccc3o2)ccc1O	–	–	–	–	–	·	·
